Reference: article PMC11210309 (Science Advances, 2021)
Each block holds one molecule with its values, some of them ahead of it.

Key:
Notch signaling = test: Western blot of cleaved NOTCH1 and HES1 during hIEC differentiation; type: cell-based, human; details: single treatment with VPA, 1 mM (Fig. 1F)
β-catenin = test: Western blot of β-catenin during hIEC differentiation; type: cell-based, human; details: differentiation of hIEC progenitors, 2 μM Wnt-C59 (Fig. 1F)
How it was run: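 hIEC progenitors are kept on 1% Matrigel in DMEM/F12 with EGF, R-spondin1 and insulin. They are seeded at 1.34 × 10^5 cells/cm2 on 1% Matrigel-coated Transwell inserts with 10 μM Y-27632 until near confluence. They are then switched to DMEM/F12 with EGF (100 ng/ml), 2 μM Wnt-C59, 1 mM VPA, 2% FBS, 2% B27, 1% N2, 2 mM l-glutamine, 1% NEAA and 15 mM Hepes.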

[1] = Apical-to-basolateral permeability; details: human, Caco-2
[2] = Apical-to-basolateral permeability; details: human
hIECs = test: qPCR of intestinal marker genes in compound-treated hIECs; type: cell-based, human; details: compound-treated hIECs in 2D culture (Fig. 1C)

Molecule: CCCC(CCC)C(=O)O [VPA, valproic acid]
Notch signaling (cleaved NOTCH1 and HES1) (Notch signaling): notable enhancement

Molecule: Cc1cc(-c2ccc(CC(=O)Nc3ccc(-c4cccnc4)cc3)cc2)ccn1 [WNT C-59]
Expression of β-catenin (β-catenin): specifically inhibited

Molecule: O=C(O)Cc1ccccc1Nc1c(Cl)cccc1Cl [diclofenac]
Papp A→B at 2 h [1]: 36.4 ± 1.13 ×10⁻⁶ cm/s | Papp A→B at 2 h [2]: 12.5 ± 2.65 ×10⁻⁶ cm/s

Molecule: CC[C@H]1OC(=O)[C@H](C)[C@@H](O[C@H]2C[C@@](C)(OC)[C@@H](O)[C@H](C)O2)[C@H](C)[C@@H](O[C@@H]2O[C@H](C)C[C@H](N(C)C)[C@H]2O)[C@](C)(O)C[C@@H](C)C(=O)[C@H](C)[C@@H](O)[C@]1(C)O [erythromycin]
Papp A→B at 2 h [1]: < 0.3 ×10⁻⁶ cm/s | Papp A→B at 2 h [2]: 4.95 ± 0.14 ×10⁻⁶ cm/s

Molecule: Insulin: acts in the intestinal epithelium via the insulin receptor; component of hIEC medium 1
Differentiation into absorptive cells (VIL1 and ANPEP expression) (hIECs): specifically increased

B1: R-spondin 1: an agonist of Wnt signaling (protein, UniProt Q2MKA7 21-263, looked up)
R-spondin-1: SRGIKGKRQRRISAEGSQACAKGCELCSEVNGCLKCSPKLFILLERNDIRQVGVCLPSCPPGYFDARNPDMNKCIKCKIEHCEACFSHNFCTKCKEGLYLHKGRCYPACPEGSSAANGTMECSSPAQCEMSEWSPWGPCSKKQQLCGFRRGSEERTRRVLHAPVGDHAACSDTKETRRCTVRRVPCPEGQKRRKGGQGRRENANRNLARKESKEAGAGSRRRKGQQQQQQQGTVGPLTSAGPA
Expression of markers of major intestinal cell types (ISCs, enterocytes, secretory lineage cells) (hIECs): induced

Second part, the molecule after the results:

Papp A→B at 2 h [1]: 35.5 ± 1 ×10⁻⁶ cm/s | Papp A→B at 2 h [2]: 13.8 ± 0.74 ×10⁻⁶ cm/s
Molecule: COCCc1ccc(OCC(O)CNC(C)C)cc1 (centres unmarked) [metoprolol]

Papp A→B at 2 h [1]: 29.1 ± 0.97 ×10⁻⁶ cm/s | Papp A→B at 2 h [2]: 13.1 ± 1.25 ×10⁻⁶ cm/s
Molecule: CC(C)NCC(O)COc1cccc2ccccc12 (centres unmarked) [propranolol]

Papp A→B at 2 h [1]: 1.16 ± 0.09 ×10⁻⁶ cm/s | Papp A→B at 2 h [2]: 11.6 ± 0.92 ×10⁻⁶ cm/s
Molecule: CNC(=C[N+](=O)[O-])NCCSCc1ccc(CN(C)C)o1 [ranitidine]
